ARNT TACC3 PPI – ARNT/TACC3 interaction disruption | Q9Y6A5 | inhibition, % at 9.99 µM | 390,000 tested, 0.66% active | AID 623870 | AlphaScreen His-ARNT PAS-B/GST-TACC3 binding, luminescence; TACC3 fragment carries E629A point mutation;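 active means mean inhibition of replicates at least 50% and at least half of replicates each reaching 50%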
CAL PDZ FP-1 – human CAL PDZ-peptide interaction inhibition; Q9HD26; purified CAL PDZ, TMR-peptide fluorescence polarization, 1 h; inhibition, % at 20 µM; 330,000 tested, 0.02% active;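 active means highest replicate inhibition of at least 40%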
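Assay system – tagged CAL PDZ protein CerCALP, purified · Timing – 1 h at RT · Compound – single point, 20 µM · Measured by – fluorescence polarization from S- and P-plane intensities, G-factor corrected · Evaluation – inhibition from polarization loss · Probe or stimulus – TMR reporter peptide T*-PRC34 · Buffer or medium – pH 7.4 phosphate-saline buffer, reducing agent, detergent, IgG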
CaV13 FRET inh – Primary screen for inhibitors of IQ motif and Ca2+-dependent inactivation inhibitor domain binding in CACNA1D, Förster resonance energy transfer in living cells, …. HEK cells, CFP/YFP FRET ICDI-IQ, plate reader, 10 min; percent FRET-ratio fall versus neutral wells. inhibition, % at 12.3 µM. 340,000 tested, 0.098% active. AID 743397;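 active means mean replicate inhibition of at least 30% and at least 1% of replicates passing that level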
CAL PDZ FP-2 – blocks peptide binding to the human CAL PDZ domain | Q9HD26 | purified CAL PDZ, TMR-peptide fluorescence polarization, 1 h | inhibition, % at 24.9 µM | 300,000 tested, 0.92% active;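 active means mean inhibition of at least 30% with at least half of replicates also reaching 30%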
ARNT Alpha ctr – counter-screen for ARNT/TACC3 inhibitors: AlphaScreen artifacts; 1,200 tested, 50% active; AC50, µM (highest dose often 68 µM); shares compounds with ARNT TACC3 PPI; His-ARNT PASB-GST AlphaScreen artifact counter-screen, luminescence;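 active means every separate test run was called active for a drop in luminescence, with AC50 within twice the top valid dose, actives reach about 71 µM in these data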
Of the large screens only hits and unclear results are named; the others gave an inactive call (follow-up assays come after a bar, where shown). An excerpt weighted towards active compounds, which were near 1.2% of everything screened.

O=C(Cc1ccccn1)N1CCCCN2[C@@H](CO)[C@@H](c3ccc(-c4ccc(F)cc4)cc3)[C@@H]2C1	none (no result: CAL PDZ FP-1, CaV13 FRET inh, CAL PDZ FP-2)
c1cc2c(cc1[C@H]1OC[C@H]3[C@@H]1CO[C@H]3c1ccc3c(c1)OCO3)OCO2	none
CCCCOCCCn1c(N)c(C(=O)OCCOC)c2nc3ccccc3nc21	ARNT TACC3 PPI 68.2 (no result: CAL PDZ FP-1, CaV13 FRET inh) | ARNT Alpha ctr inactive
O=C(c1ccc2c(c1)OCO2)C1CCCN(Cc2c(F)cccc2Cl)C1 (centres undefined)	none (no result: CAL PDZ FP-2)
O=C(c1ccc2c(c1)OCO2)C1CCCN(CC2CCCCC2)C1 (centres undefined)	CAL PDZ FP-2 78.4
COC(=O)[C@@H]1[C@@H](CO)[C@@H]2Cn3c(ccc(-c4cccc(OC)c4)c3=O)[C@H]1N2C(=O)c1ccccc1F	none (no result: CAL PDZ FP-1, CaV13 FRET inh, CAL PDZ FP-2)
N#CC1=C(N)Oc2cc(O)ccc2C1c1ccc2c(c1)OCO2 (centres undefined)	CaV13 FRET inh 143.9 (no result: ARNT TACC3 PPI)
CCCCn1c(N)c(C(=O)OCCOC)c2nc3ccccc3nc21	none (no result: ARNT TACC3 PPI, CAL PDZ FP-1, CAL PDZ FP-2)
COC(=O)[C@@H]1[C@@H](CO)[C@@H]2Cn3c(ccc(C4=CCCCC4)c3=O)[C@H]1N2CC1CCCC1	none (no result: CAL PDZ FP-1, CaV13 FRET inh, CAL PDZ FP-2)
COc1ccc(-c2cc(=Nc3ccccc3)c3cc(C)ccc3o2)cc1	none
O=C(Cc1cccnc1)N1CCCCN2[C@@H](CO)[C@@H](c3ccc(/C=C/c4ccccc4)cc3)[C@@H]2C1	none (no result: CAL PDZ FP-1, CaV13 FRET inh, CAL PDZ FP-2)
CCOC(=O)c1cc2c(cn1)[C@@H](CCO)NC2	ARNT TACC3 PPI 55.5 | ARNT Alpha ctr inactive
COc1ccc(CC2C(=O)NC(=O)NC2=O)c(OC)c1	none (no result: CaV13 FRET inh)
CCCCn1c(NC(=O)c2ccco2)c(C(=O)OCC)c2nc3ccccc3nc21	ARNT TACC3 PPI 29.9 | ARNT Alpha ctr inactive
CC=Cc1ccc2n(c1=O)C[C@@H]1[C@@H](CO)[C@H](C(=O)N(C)C)[C@H]2N1C (mixture of isomers)	none (no result: CAL PDZ FP-1, CaV13 FRET inh, CAL PDZ FP-2)
COCCCn1c(N)c(C(=O)NCCC(C)C)c2nc3ccccc3nc21	ARNT TACC3 PPI active | ARNT Alpha ctr inactive
COc1cccc(CNCCc2ccc(F)cc2)c1	CAL PDZ FP-2 77.1
COc1cc2c(cc1OC)-c1c(OC)c(OC)cc3c1C(C2)N(C)CC3 (centres undefined)	none (no result: CaV13 FRET inh)
CC1CN=C(Nc2ccc(F)c(Cl)c2)S1 (centres undefined)	CAL PDZ FP-2 54.2
COc1ccc(-c2cc(=NCCC(=O)O)c3cc(C)ccc3o2)cc1	ARNT TACC3 PPI 30.2 (no result: CAL PDZ FP-2) | ARNT Alpha ctr inactive
COc1cc2c(c(OC)c1OC)-c1ccc(O)c(=O)cc1[C@@H](N)CC2	ARNT TACC3 PPI 57.8 (no result: CaV13 FRET inh) | ARNT Alpha ctr inactive
COc1cc2c(cc1O)C[C@H]1NCCc3cc4c(c-2c31)OCO4	ARNT TACC3 PPI 52.0
Cc1cccc(S(=O)(=O)N2[C@@H]3c4ccc(-c5ccncc5)c(=O)n4C[C@H]2[C@H](CO)[C@H]3C(=O)O)c1	none (no result: CAL PDZ FP-1, CaV13 FRET inh, CAL PDZ FP-2)
COc1ccc(Cc2c(O)[nH]c(=O)[nH]c2=O)c(OC)c1	ARNT TACC3 PPI 14.9 | ARNT Alpha ctr inactive
COc1cc2c(cc1OC)-c1c3c(cc4c1[C@@H](C2)N(C)CC4)OCO3	ARNT TACC3 PPI 35.3
CC=Cc1ccc2n(c1=O)C[C@@H]1[C@@H](CO)[C@H](C(=O)OC)[C@H]2N1C(=O)CC1CC1 (mixture of isomers)	none (no result: CAL PDZ FP-1, CaV13 FRET inh, CAL PDZ FP-2)
